Laboratory results published in ChEMBL document CHEMBL1275500, “Characterization of the new metallo-beta-lactamase VIM-13 and its integron-borne gene from a Pseudomonas aeruginosa clinical isolate in Spain” (Antimicrob Agents Chemother, 2008).
≈ marks a conversion by molar mass, not a printed value.

How the values were obtained:
Assay type in all cases: functional
[1] = system: Pseudomonas aeruginosa; test: Antimicrobial activity against Pseudomonas aeruginosa isolate PA-SD2 harboring blaVIM-1 gene by Etest method
[2] = system: Pseudomonas aeruginosa; test: Antimicrobial activity against Pseudomonas aeruginosa PAO1 harboring pUCP carrying VIM-13 gene by Etest method in presence of Tazobactam
[3] = system: Escherichia coli; test: Antimicrobial activity against Escherichia coli XL1-Blue harboring pUCP carrying VIM-13 gene by Etest method in presence of Tazobactam
Summary of the method: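 blaVIM-13 was PCR-amplified, passed through pGEM-T, and moved as an EcoRI fragment into pUCP24, with the insert oriented with the lacZ promoter (checked by PCR and sequencing). It was transformed into CaCl2-competent E. coli XL1-Blue and selected on MacConkey agar with 10 μg/ml gentamicin. Piperacillin-tazobactam MIC was read by Etest strip.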

[4] = system: Escherichia coli; test: Antimicrobial activity against Escherichia coli XL1-Blue harboring pUCP carrying VIM-1 gene by Etest method
Summary of the method: (§1)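 Etest MICs of piperacillin, piperacillin-tazobactam, ceftazidime, cefepime, cefotaxime, aztreonam, imipenem and meropenem, run per manufacturer's recommendations. Strains were E. coli XL1-Blue or P. aeruginosa PAO1 carrying pUCP24-derived plasmids with blaVIM-1 or blaVIM-13 (cloned by EcoRI) inserted in the lacZ-promoter orientation. E. coli transformants were selected on 10 μg/ml gentamicin MacConkey agar; PAO1 electroporants were selected on 50 μg/ml gentamicin LB agar.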

[5] = system: Pseudomonas aeruginosa; test: Antimicrobial activity against Pseudomonas aeruginosa PAO1 harboring pUCP carrying VIM-1 gene by Etest method in presence of Tazobactam
[6] = system: Pseudomonas aeruginosa; test: Antimicrobial activity against Pseudomonas aeruginosa isolate PA-SL2 harboring blaVIM-13 gene by Etest method
[7] = system: Pseudomonas aeruginosa; test: Antimicrobial activity against Pseudomonas aeruginosa PAO1 by Etest method
[8] = system: Escherichia coli; test: Antimicrobial activity against Escherichia coli XL1-Blue by Etest method
[9] = system: Pseudomonas aeruginosa; test: Antimicrobial activity against Pseudomonas aeruginosa isolate PA-SL2 harboring blaVIM-13 gene by Etest method in presence of Tazobactam
[10] = system: Escherichia coli; test: Antimicrobial activity against Escherichia coli XL1-Blue harboring pUCP carrying VIM-1 gene by Etest method in presence of Tazobactam; summary of the method: as §1
[11] = system: Pseudomonas aeruginosa; test: Antimicrobial activity against Pseudomonas aeruginosa PAO1 harboring pUCP carrying VIM-1 gene by Etest method; summary of the method: as §1
[12] = system: Pseudomonas aeruginosa; test: Antimicrobial activity against Pseudomonas aeruginosa PAO1 by Etest method in presence of Tazobactam
Summary of the method: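 Etest MICs of piperacillin-tazobactam for P. aeruginosa PAO1 electroporated with pUCP24 carrying cloned blaVIM-1 or blaVIM-13, with the insert in lacZ promoter orientation. Transformants were selected on 50 μg/ml gentamicin LB agar. Testing followed the manufacturer's recommendations, with CLSI breakpoints.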

[13] = system: Pseudomonas aeruginosa; test: Antimicrobial activity against Pseudomonas aeruginosa PAO1 harboring pUCP carrying VIM-13 gene by Etest method; summary of the method: as §1
[14] = system: Escherichia coli; test: Antimicrobial activity against Escherichia coli XL1-Blue by Etest method in presence of Tazobactam
[15] = system: Pseudomonas aeruginosa; test: Antimicrobial activity against Pseudomonas aeruginosa isolate PA-SD2 harboring blaVIM-1 gene by Etest method in presence of Tazobactam
[16] = system: Escherichia coli; test: Antimicrobial activity against Escherichia coli XL1-Blue harboring pUCP carrying VIM-13 gene by Etest method; summary of the method: as §1

Question: Which MIC [1] does the source give for `CCN1CCN(C(=O)N[C@@H](C(=O)N[C@@H]2C(=O)N3[C@@H]2SC(C)(C)[C@@H]3C(=O)O)c2ccccc2)C(=O)C1=O` [PIPERACILLIN] here?
Answer: The MIC was greater than 256 µg/mL.

Question: And the MIC [2]?
Answer: Its MIC is 192 µg/mL.

Question: And the MIC [3]?
Answer: Its MIC is 8 µg/mL.

Question: And the MIC [4]?
Answer: Its MIC is 6 µg/mL (≈ 11.6 µM).

Question: And the MIC [5]?
Answer: Its MIC is 48 µg/mL.

Question: And the MIC [6]?
Answer: The MIC was greater than 256 µg/mL.

Question: What about the MIC [7] of the same molecule?
Answer: The MIC was 3 µg/mL (≈ 5.8 µM).

Question: What about the MIC [8] of the same molecule?
Answer: The MIC was 1.5 µg/mL (≈ 2.9 µM).

Question: And the MIC [9]?
Answer: The MIC was greater than 256 µg/mL.

Question: And the MIC [10]?
Answer: Its MIC is 6 µg/mL.

Question: What about the MIC [11] of the same molecule?
Answer: The MIC was 64 µg/mL (≈ 124 µM).

Question: What about the MIC [12] of the same molecule?
Answer: Its MIC is 3 µg/mL.

Question: And the MIC [13]?
Answer: The MIC was 192 µg/mL (≈ 371 µM).

Question: And the MIC [14]?
Answer: Its MIC is 1 µg/mL.

Question: What about the MIC [15] of the same molecule?
Answer: The MIC was greater than 256 µg/mL.

Question: What about the MIC [16] of the same molecule?
Answer: Its MIC is 8 µg/mL (≈ 15.5 µM).
